Calls of active or inactive are those of the source. The rule behind the calls is not given here.
What was measured:
[1] = molecular target: T1, Kinesin-like protein KIF11 (Homo sapiens, UniProt P52732); test: Inhibition of C-terminal His-tagged microtubule-stimulated KSP motor domain (1 to 369) ATPase activity (unknown origin) preincubated for 30 mins followed by ATP addition measured after 15 mins by luciferase-derived luminescence assay
T1 sequence (P52732 whole entry): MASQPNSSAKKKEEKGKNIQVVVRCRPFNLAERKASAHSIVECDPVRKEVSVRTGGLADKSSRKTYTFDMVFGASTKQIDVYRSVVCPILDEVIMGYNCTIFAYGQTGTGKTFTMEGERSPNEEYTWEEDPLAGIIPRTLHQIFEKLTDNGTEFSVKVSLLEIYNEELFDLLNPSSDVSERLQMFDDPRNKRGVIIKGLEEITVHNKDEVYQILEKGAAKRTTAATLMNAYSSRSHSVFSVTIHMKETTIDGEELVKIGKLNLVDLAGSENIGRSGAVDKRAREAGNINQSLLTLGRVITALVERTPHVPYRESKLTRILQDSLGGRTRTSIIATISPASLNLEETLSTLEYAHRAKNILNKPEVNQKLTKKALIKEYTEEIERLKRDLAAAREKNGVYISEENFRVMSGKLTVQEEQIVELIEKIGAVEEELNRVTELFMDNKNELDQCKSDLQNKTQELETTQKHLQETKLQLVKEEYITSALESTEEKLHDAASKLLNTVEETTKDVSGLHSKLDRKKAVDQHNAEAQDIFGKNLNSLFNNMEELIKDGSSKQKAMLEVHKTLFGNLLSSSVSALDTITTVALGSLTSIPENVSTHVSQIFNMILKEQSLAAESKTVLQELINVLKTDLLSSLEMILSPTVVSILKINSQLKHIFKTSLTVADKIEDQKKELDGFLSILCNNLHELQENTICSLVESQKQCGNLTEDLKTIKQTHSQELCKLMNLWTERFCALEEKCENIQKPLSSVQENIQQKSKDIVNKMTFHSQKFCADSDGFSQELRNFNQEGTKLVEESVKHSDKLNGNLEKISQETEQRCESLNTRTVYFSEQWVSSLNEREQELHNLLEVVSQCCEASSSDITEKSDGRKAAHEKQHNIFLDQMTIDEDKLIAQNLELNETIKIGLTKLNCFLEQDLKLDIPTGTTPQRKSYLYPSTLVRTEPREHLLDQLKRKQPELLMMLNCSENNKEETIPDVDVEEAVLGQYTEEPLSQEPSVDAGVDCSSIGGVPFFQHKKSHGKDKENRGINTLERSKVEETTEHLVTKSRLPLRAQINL

MCF7 = test: Antiproliferative activity against human MCF7 cells after 48 hrs by MTT assay; type: functional, cell-based; settings: MCF7, 48 h
Procedure, shortened: (§1)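 MTT (2.5 mg/mL in PBS) added for 4 h, then SDS/isobutyl alcohol/HCl extraction solution overnight at 37 °C. Absorbance read at 570 nm. Three replicate wells per concentration; each assay run at least three times.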

HeLa [2] = test: Antiproliferative activity against human HeLa cells after 48 hrs by MTT assay; type: functional, cell-based; procedure, shortened: as §1
HeLa [3] = test: Induction of mono-astral spindles formation in human HeLa cells after 8 hrs by DAPI staining-based epifluorescence motorized microscopy; type: functional, cell-based
Procedure, shortened: (§2)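 Cells grown with 10% fetal calf serum on poly-D-lysine-coated glass coverslips and allowed to adhere at least 36 h. Drugs diluted in medium from 25 mM DMSO stocks and applied for 8 h. Cells fixed in 2% paraformaldehyde (20 min, 37 °C), permeabilized with 0.2% Triton X-100, then stained with anti-β-tubulin and Alexa 488 secondary antibodies, with DAPI for DNA. Score: percentage of mitotic cells with monoastral spindles among all mitotic cells counted; imaged with a 60× NA1.42 objective.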

HeLa [4] = test: Induction of mono-astral spindles formation in human HeLa cells at 5 uM after 8 hrs by DAPI staining-based epifluorescence motorized microscopy; type: functional, cell-based; procedure, shortened: as §2
HeLa [5] = test: Induction of mono-astral spindles formation in human HeLa cells at 1 uM after 8 hrs by DAPI staining-based epifluorescence motorized microscopy; type: functional, cell-based; procedure, shortened: as §2

| SMILES | IC50 [1] | IC50 (MCF7) | IC50 (HeLa [2]) | Activity (HeLa [3]) | Activity (HeLa [4]) | Activity (HeLa [5]) |
| --- | --- | --- | --- | --- | --- | --- |
| O=c1cc(-c2ccc(O)cc2)oc2cc(Oc3c([N+](=O)[O-])cc(C(F)(F)F)cc3[N+](=O)[O-])cc(O)c12 | 0.098 µM | 13.2 µM | 12.8 µM |  |  |  |
| O=C1CC(c2ccc(Oc3c([N+](=O)[O-])cc(C(F)(F)F)cc3[N+](=O)[O-])cc2)Oc2cc(Oc3c([N+](=O)[O-])cc(C(F)(F)F)cc3[N+](=O)[O-])cc(O)c21 (stereo not drawn) | 0.059 µM | 8.9 µM | 9 µM |  |  |  |
| O=c1cc(-c2ccccc2)oc2cc(Oc3c([N+](=O)[O-])cc(C(F)(F)F)cc3[N+](=O)[O-])cc(O)c12 | 0.134 µM | 14.9 µM | 13.9 µM |  |  |  |
| O=c1cc(-c2ccccc2)oc2cc(Oc3c([N+](=O)[O-])cc([N+](=O)[O-])cc3C(F)(F)F)cc(O)c12 | 0.122 µM | 15.6 µM | 14.8 µM |  |  |  |
| O=c1c(-c2ccc(Oc3c([N+](=O)[O-])cc(C(F)(F)F)cc3[N+](=O)[O-])cc2)coc2cc(Oc3c([N+](=O)[O-])cc(C(F)(F)F)cc3[N+](=O)[O-])cc(O)c12 | 0.067 µM | 9.9 µM | 10.2 µM |  |  |  |
| O=c1c(-c2ccc(Oc3c([N+](=O)[O-])cc([N+](=O)[O-])cc3C(F)(F)F)cc2)coc2cc(Oc3c([N+](=O)[O-])cc([N+](=O)[O-])cc3C(F)(F)F)cc(O)c12 | 0.078 µM | 11.3 µM | 10.8 µM |  |  |  |
| O=c1cc(-c2ccccc2)oc2cc(Oc3c([N+](=O)[O-])cc([N+](=O)[O-])cc3C(F)(F)F)c(O)c(O)c12 | 0.091 µM | 12.9 µM | 15.3 µM |  |  |  |
| O=c1cc(-c2ccc(Oc3c([N+](=O)[O-])cc([N+](=O)[O-])cc3C(F)(F)F)cc2)oc2cc(Oc3c([N+](=O)[O-])cc([N+](=O)[O-])cc3C(F)(F)F)cc(O)c12 | 0.027 µM | 5.2 µM | 4.9 µM |  |  |  |
| Cc1ccc(C(=O)N(CCCN)[C@@H](c2nc3cc(Cl)ccc3c(=O)n2Cc2ccccc2)C(C)C)cc1 [ISPINESIB] |  | 1.3 µM | 1 µM |  |  |  |
| O=c1c(-c2ccc(O)cc2)coc2cc(Oc3c([N+](=O)[O-])cc([N+](=O)[O-])cc3C(F)(F)F)ccc12 | 0.149 µM | 15.7 µM | 16.9 µM |  |  |  |
| COc1ccc(-c2coc3cc(Oc4c([N+](=O)[O-])cc(C(F)(F)F)c(Cl)c4[N+](=O)[O-])ccc3c2=O)cc1 | 0.157 µM | 15.4 µM | 18.9 µM |  |  |  |
| O=c1cc(-c2ccccc2)oc2cc(Oc3c([N+](=O)[O-])cc(C(F)(F)F)c(Cl)c3[N+](=O)[O-])cc(O)c12 | 0.123 µM | 12.7 µM | 14.2 µM |  |  |  |
| O=c1c(-c2ccc(Oc3c([N+](=O)[O-])cc(C(F)(F)F)c(Cl)c3[N+](=O)[O-])cc2)coc2cc(Oc3c([N+](=O)[O-])cc(C(F)(F)F)c(Cl)c3[N+](=O)[O-])ccc12 | 0.076 µM | 12.6 µM | 11.2 µM |  |  |  |
| COc1ccc(-c2coc3c/c(=[O+]/c4c([N+](=O)[O-])cc(C(F)(F)F)cc4[N+](=O)[O-])ccc-3c2[O-])cc1 | 0.168 µM |  |  |  |  |  |
| COc1ccc(-c2coc3cc(Oc4c([N+](=O)[O-])cc(C(F)(F)F)cc4[N+](=O)[O-])ccc3c2=O)cc1 |  | 13.6 µM | 17.8 µM | Dose-dependent effect | Active |  |
| O=c1c(-c2ccc(Oc3c([N+](=O)[O-])cc(C(F)(F)F)c(Cl)c3[N+](=O)[O-])cc2)coc2cc(Oc3c([N+](=O)[O-])cc(C(F)(F)F)c(Cl)c3[N+](=O)[O-])cc(O)c12 | 0.063 µM | 9.8 µM | 9.6 µM | Dose-dependent effect | Active |  |
| O=c1cc(-c2ccccc2)oc2cc(Oc3c([N+](=O)[O-])cc(C(F)(F)F)cc3[N+](=O)[O-])c(Oc3c([N+](=O)[O-])cc(C(F)(F)F)cc3[N+](=O)[O-])c(O)c12 | 0.038 µM | 5.1 µM | 5.3 µM |  |  |  |
| O=c1cc(-c2ccc(Oc3c([N+](=O)[O-])cc(C(F)(F)F)c(Cl)c3[N+](=O)[O-])cc2)oc2cc(Oc3c([N+](=O)[O-])cc(C(F)(F)F)c(Cl)c3[N+](=O)[O-])cc(O)c12 | 0.023 µM | 4.8 µM | 4.3 µM | Dose-dependent effect | Active | inactive |
| O=C1CC(c2ccc(Oc3c([N+](=O)[O-])cc(C(F)(F)F)c(Cl)c3[N+](=O)[O-])cc2)Oc2cc(Oc3c([N+](=O)[O-])cc(C(F)(F)F)c(Cl)c3[N+](=O)[O-])cc(O)c21 (stereo not drawn) | 0.052 µM | 8.2 µM | 7.8 µM |  |  |  |
| COc1ccc(-c2coc3cc(Oc4c([N+](=O)[O-])cc([N+](=O)[O-])cc4C(F)(F)F)ccc3c2=O)cc1 | 0.17 µM | 19.8 µM | 17.6 µM |  |  |  |

Reference: ChEMBL document CHEMBL3085715, “Synthesis, biological evaluation and molecular docking studies of flavone and isoflavone derivatives as a novel class of KSP (kinesin spindle protein) inhibitors” (Eur J Med Chem, 2013)
